Compounds with a hit are over-represented: about 3.9% of the library has one in this group of screens.
M1 antag: human CHRM1 antagonism. P11229. CHO-K1 hM1, Fluo-8 calcium fluorescence, ACh EC80 antagonist. inhibition, % at 3 µM. 360,000 compounds, 1.3% hits;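 active means percent inhibition above its own plate's cutoff, namely the mean of that plate's compound wells plus 3 SD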;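 further: peak over basal fluorescence ratio during 140 s after agonist addition; 0% = ACh EC80 plus DMSO and 100% = DMSO alone without agonist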
M1 PAM: human CHRM1 positive allosteric modulation | P11229 | CHO-K1 hM1, Fluo-8 calcium fluorescence, ACh EC20; 0% = ACh EC20, 100% = maximal ACh | activation, % at 3 µM | 360,000 compounds, 0.088% hits | AID 588819; in the data active means activation above about 19%, passing the limit was not always enough
TAAR1 antag: antagonists of human TAAR1; CHO RD-HGA16 TAAR1, Fluo-8 calcium fluorescence, antagonist; inhibition, % at 3 µM; 360,000 compounds, 1.5% hits; AID 624466;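 active means inhibition above a per-plate cutoff, the mean inhibition of test compounds on that plate plus 3 SD, cut at about 49% in these data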;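 further: 0% = DMSO plus EC80 beta-PEA response and 100% = DMSO alone without agonist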
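Test system: CHO RD-HGA16 cells bearing hTAAR1 | Reagent: β-PEA, EC80 | Compound dosing: 3 µM, single point | Schedule: Dye loading 75 min at 37 °C, then 30 min room temperature | Signal: Calcium fluorescence with Fluo-8 | Evaluation: Percent inhibition of PEA-evoked calcium signal, max/basal emission ratio | Control set: DMSO-only wells and EC80 β-PEA-stimulated wells | Repeats: Singlicate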
TAAR1 agonist: agonists of human TAAR1; Q96RJ0; CHO RD-HGA16 TAAR1, Fluo-8 calcium fluorescence; vehicle wells 0%, saturating PEA agonist 100%; activation, % at 3 µM; 360,000 compounds, 0.99% hits; AID 624467;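 active means activation above the mean activation of all test compounds in the run plus 3 SD, cut at about 38% in these data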
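Benchmarks: low control DMSO, high control PEA (EC100); System: CHO RD-HGA16 cells carrying human TAAR1 plus Gα16; Detection: Fluo-8 fluorescence, 5 s baseline then 140 s kinetic read; Schedule: 17-24 h plating, Fluo-8 75 min 37 °C, 30 min RT; Read-out basis: % activation from peak over basal fluorescence ratio, DMSO-to-PEA scaled.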
M1 ag: activates human CHRM1 receptor; CHO-K1 hM1, Fluo-8 calcium fluorescence, agonist mode; 0% DMSO, 100% acetylcholine EC100; activation, % at 3 µM; 360,000 compounds, 0.33% hits; AID 588814;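 active means activation above the run's mean compound activation plus 3 SD, cut at about 16% in these data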;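 further: peak over basal fluorescence ratio within a 140 s kinetic read after compound addition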
HTR2A ag: mouse HTR2A agonism via beta-arrestin recruitment | P35363 | CHO-K1 mHTR2A beta-arrestin complementation, luminescence; percent of 30 µM serotonin response | activation, % at 7.6 µM | 360,000 compounds, 0.66% hits;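 active means activation above a run cutoff, the mean activation of all tested compounds plus 3 SD, cut at about 14% in these data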;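 further: 0% = plate median of compound wells and 100% = 30 µM serotonin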
Target sequence (P35363 whole entry, looked up): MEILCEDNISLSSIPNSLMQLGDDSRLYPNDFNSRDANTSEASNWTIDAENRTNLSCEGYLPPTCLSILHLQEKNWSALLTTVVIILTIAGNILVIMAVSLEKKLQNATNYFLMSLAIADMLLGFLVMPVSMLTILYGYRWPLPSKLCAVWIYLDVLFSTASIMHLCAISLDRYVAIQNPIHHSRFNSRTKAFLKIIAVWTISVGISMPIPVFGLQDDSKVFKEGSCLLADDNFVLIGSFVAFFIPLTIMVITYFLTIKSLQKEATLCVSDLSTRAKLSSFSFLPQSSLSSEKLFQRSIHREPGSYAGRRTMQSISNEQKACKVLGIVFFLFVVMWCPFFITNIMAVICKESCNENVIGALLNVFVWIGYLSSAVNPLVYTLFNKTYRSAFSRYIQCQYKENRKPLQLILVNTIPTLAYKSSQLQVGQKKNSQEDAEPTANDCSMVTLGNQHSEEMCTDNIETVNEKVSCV
Active calls of the source: *.

What do the screens show for `CC1CCN(CC(=O)Nc2ccccc2-c2ccccc2)CC1`?
M1 antag: 33*; M1 PAM: -34; TAAR1 antag: 12; TAAR1 agonist: 30; M1 ag: -12; HTR2A ag: 3

What do the screens show for `O=C(NCCN1CCOCC1)c1ccc2c(c1)N(Cc1ccccc1F)C(=O)CS2`?
M1 antag: 59*; M1 PAM: -18; TAAR1 antag: -9; TAAR1 agonist: 3; M1 ag: -3; HTR2A ag: -7

Results for CCOC(=O)N1CCC(NC(=O)c2cc(C(=O)NCc3ccc(F)cc3)ccc2CO)CC1 ?
M1 antag: 0; M1 PAM: 3; TAAR1 antag: 0; TAAR1 agonist: 56*; M1 ag: -2; HTR2A ag: 2

Results for CCCc1nc2ccc(C(=O)OC)cn2c1Cc1ccccc1OC ?
TAAR1 antag: 5; TAAR1 agonist: -2

What do the screens show for `NC(=O)C1CCN(Cc2ccc(OCc3ccccc3)cc2)CC1`?
M1 antag: 27; M1 PAM: -17; TAAR1 antag: -12; TAAR1 agonist: 5; M1 ag: -10; HTR2A ag: 0

Results for CCN(CC)S(=O)(=O)N1CCC(C(=O)NCC2COc3ccccc3O2)CC1 (stereo not drawn) ?
M1 antag: 2; M1 PAM: -3; M1 ag: -2; HTR2A ag: -3

What do the screens show for `O=C(Nc1ccc(F)cc1)N1CCN(c2nc3ccccc3s2)CC1`?
M1 antag: -5; M1 PAM: -1; TAAR1 antag: 36; TAAR1 agonist: 11; M1 ag: -1; HTR2A ag: 23*

How did O=C(c1cccs1)N1CCN(C2CCN(Cc3ccccc3)CC2)CC1 do in these assays?
M1 antag: 39*; M1 PAM: -20; TAAR1 antag: -7; TAAR1 agonist: 7; M1 ag: -6; HTR2A ag: -2

Results for COC(=O)[C@H](Cc1ccccc1)NC(=O)NCCc1ccc(OC)cc1 ?
M1 antag: -4; M1 PAM: 0; TAAR1 antag: 3; TAAR1 agonist: 7; M1 ag: -2; HTR2A ag: 0

How did Nc1ncc(Br)cc1S(=O)(=O)NCCC(=O)NCCc1ccccc1 do in these assays?
M1 antag: 6; M1 PAM: -4; TAAR1 antag: -4; TAAR1 agonist: 20; M1 ag: -4; HTR2A ag: -7

Results for O=c1cc(CN2CCCCC2)c2c(ccc3ccccc32)o1 ?
M1 antag: -1; M1 PAM: -4; TAAR1 antag: 1; TAAR1 agonist: 0; M1 ag: -9; HTR2A ag: -2

What do the screens show for `C/C(=N\Nc1ccc([N+](=O)[O-])cc1)c1ccc(-n2nncc2C)cc1`?
M1 antag: 10; M1 PAM: -18; TAAR1 antag: 57*; TAAR1 agonist: 15; M1 ag: -2; HTR2A ag: -10

Results for O=c1[nH]c(=S)[nH]c2sc3c(c12)CCCCCC3 ?
M1 antag: -22; M1 PAM: 15; TAAR1 antag: -4; TAAR1 agonist: 0; M1 ag: -1; HTR2A ag: 1

What do the screens show for `O=C(CC1C(=O)NCCN1Cc1c(F)cccc1Cl)NCc1ccccc1` (stereo not drawn)?
M1 antag: -2; M1 PAM: 4; TAAR1 antag: 6; TAAR1 agonist: 0; M1 ag: -3; HTR2A ag: 9

How did Clc1ccc(Cc2ccc(SCc3ccccc3)nn2)c(Cl)c1 do in these assays?
M1 antag: 6; M1 PAM: -7; TAAR1 antag: 50*; TAAR1 agonist: 15; M1 ag: -5; HTR2A ag: 0

How did CC1(C(=O)Nc2ccc(Cl)c(Cl)c2)CCN1C(=O)C1CCCCC1 (stereo not drawn) do in these assays?
M1 antag: 4; M1 PAM: -9; TAAR1 antag: -40; TAAR1 agonist: -1; M1 ag: -7; HTR2A ag: -3

Results for CC1(C(=O)NCc2cccc3ccccc23)CCN1Cc1ccccc1OC(F)F (stereo not drawn) ?
M1 antag: -8; M1 PAM: 3; TAAR1 antag: 17; TAAR1 agonist: 1; M1 ag: -2; HTR2A ag: -3

How did CC(C)(C)c1cc(C2=CSC3=NCCN23)cc(C(C)(C)C)c1O do in these assays?
M1 antag: 36*; M1 PAM: -26; M1 ag: -10; HTR2A ag: 6

How did Cc1c(C(=O)N2CCOCC2)sc(NC(=O)CCl)c1C#N do in these assays?
M1 antag: -10; M1 PAM: 9; TAAR1 antag: -21; TAAR1 agonist: 1; M1 ag: -3; HTR2A ag: 8

What do the screens show for `COc1cc(/C=C(/C#N)C(=O)Nc2ccc(Cl)cc2)ccc1Oc1nc(Cl)ncc1F`?
M1 antag: -13; M1 PAM: 5; TAAR1 antag: -27; TAAR1 agonist: 15; M1 ag: -4; HTR2A ag: 3

How did CCC(=O)Nc1cccc(-c2nc3ccccc3o2)c1 do in these assays?
M1 antag: -8; M1 PAM: 8; TAAR1 antag: -2; TAAR1 agonist: 11; M1 ag: -4; HTR2A ag: -1

What do the screens show for `N#C/C(=C\c1ccc(N2CCOCC2)c([N+](=O)[O-])c1)c1nc2ccccc2[nH]1`?
M1 antag: -3; M1 PAM: 13; TAAR1 antag: 12; TAAR1 agonist: 13; M1 ag: -1; HTR2A ag: -1

Results for OC(c1ccccc1)(c1ccccc1)C1CCN(CCCOc2ccc(F)cc2)CC1 ?
TAAR1 antag: 26; TAAR1 agonist: 39*; HTR2A ag: -8

What do the screens show for `O=S(=O)(NC1CCCC1)c1cc(F)ccc1F`?
M1 antag: -5; M1 PAM: 11; TAAR1 antag: -2; TAAR1 agonist: 1; M1 ag: -6; HTR2A ag: 6

Results for COc1ccc(COc2cc(-c3cccc(OC)c3)nc3ccc(NC(=O)c4ccc(Cl)cc4)cc23)cc1 ?
M1 antag: -13; M1 PAM: 3; TAAR1 antag: 26; TAAR1 agonist: 8; M1 ag: -3; HTR2A ag: 6

What do the screens show for `CCS(=O)(=O)Nc1c(C)n(C)n(-c2ccccc2)c1=O`?
M1 antag: 2; M1 PAM: 2; TAAR1 antag: -18; TAAR1 agonist: 9; M1 ag: -1; HTR2A ag: 0

Screening results deposited in PubChem by The Scripps Research Institute Molecular Screening Center.
